This is a sample that favours compounds with a hit; in the whole collection about 3.5% have one here.
RGS4 act: RGS4 potentiation or activation; HEK293 M3R/inducible RGS4, carbachol calcium flux Fluo4; hits give low values; B-score at 10 µM; actives 0.92% (n = 310,000); AID 463111;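 active = B-score of the integrated calcium signal more than 4 SD below the library mean, with starting fluorescence not abnormally high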;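 also: negative B-score means reduced calcium response which marks RGS4 activation or potentiation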
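System: HEK293 FlpIn-TREx cells, stable M3R, doxycycline-inducible RGS4. Timing: overnight RGS4 induction, 30 min dye load 37 °C, 20 min compound RT. Also added: carbachol, ECmax concentration. Measured by: Fluo4 fluorescence kinetic imaging of calcium. Evaluation: integrated calcium ratio converted to B score.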
MrgX1 antagonist: human MrgX1 receptor antagonism, primary screen | Q96LB2 | MRGX1-HEK293 calcium flux, Fluo-4, BAM8-22 antagonism; hits give low values | B-score at 10 µM | actives 1.3% (n = 310,000) | AID 588676;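 active = calcium-response B-score plate-corrected more than 3 library SD below zero, starting fluorescence within 5 deviations, no agonist response on first addition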;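 also: peak minus trough fluorescence over baseline after final BAM8-22 challenge near maximal dose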
Target sequence (Q96LB2 whole entry, looked up): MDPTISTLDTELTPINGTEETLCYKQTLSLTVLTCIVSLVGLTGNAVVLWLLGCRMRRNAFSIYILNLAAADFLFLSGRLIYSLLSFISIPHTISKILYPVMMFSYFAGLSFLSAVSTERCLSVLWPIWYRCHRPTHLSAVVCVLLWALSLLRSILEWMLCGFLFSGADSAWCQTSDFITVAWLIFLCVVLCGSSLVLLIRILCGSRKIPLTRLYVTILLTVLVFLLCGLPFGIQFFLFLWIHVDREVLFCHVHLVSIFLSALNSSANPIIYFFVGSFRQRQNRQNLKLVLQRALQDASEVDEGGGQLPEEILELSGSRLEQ
MrgX1 agonist: activates human MrgX1 receptor signaling | Q96LB2 | MrgX1-HEK293 cells, Fluo-4 calcium fluorescence, agonist mode; hits give high values | B-score at 10 µM | actives 0.44% (n = 310,000) | AID 588627;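 active = calcium response B-score plate-corrected fluorescence ratio at least 3 library SD, with starting fluorescence B-score inside 5 SD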
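Assay system: MrgX1-expressing HEK293 cells / Amount: fifteen thousand cells per well / Doses: test compound in the initial addition of three / Timing: cells plated overnight, dye loaded 0.5 h 37 °C, 0.5 h room temperature / Technique: kinetic calcium dye fluorescence, Fluo-4 NW / Control set: positive and negative controls per plate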
RGS4 block: human RGS4 inhibition; HEK293 M3R/RGS4 inducible, Fluo-4 calcium flux; hits give high values; triggered by carbachol at its EC20; B-score at 10 µM; actives 0.45% (n = 310,000); P49798;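 active = B-score, a plate-corrected calcium signal, over three deviations above library mean, with baseline fluorescence within five deviations of library mean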;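 also: RGS4 expression induced by doxycycline in cells with stable M3 receptor; B-score is computed from the integrated fluorescence ratio over baseline after carbachol; higher B-score means a larger calcium signal and so more RGS4 inhibition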
Target sequence (P49798 whole entry, looked up): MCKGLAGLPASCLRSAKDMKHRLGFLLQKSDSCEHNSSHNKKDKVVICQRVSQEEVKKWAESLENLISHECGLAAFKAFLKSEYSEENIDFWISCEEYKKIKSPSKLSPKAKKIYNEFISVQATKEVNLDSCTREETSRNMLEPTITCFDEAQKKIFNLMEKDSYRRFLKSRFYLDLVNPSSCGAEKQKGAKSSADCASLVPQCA
MrgX1 allo act: allosterically activates human MrgX1 receptor signaling. MrgX1-HEK293, Fluo-4 calcium flux, FDSS; hits give high values. B-score at 10 µM. actives 0.63% (n = 310,000). AID 588675;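 active = plate-corrected calcium response at least 3 library SD above typical, normal starting fluorescence, not activating the receptor alone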;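 also: compound read alongside a low EC10 to EC30 dose of BAM8-22 agonist; peak minus trough fluorescence over baseline measured at the second addition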
MrgX1 PAM conf: human MrgX1 positive allosteric modulation, re-confirmation | shares compounds with MrgX1 allo act | MrgX1-HEK293, Fluo-4 calcium fluorescence, FDSS | activation (ratio percentage), % at 10 µM | actives 13% (n = 1,200) | AID 602413;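 active = ratio at least 3 SD above the weak peptide control, stable starting fluorescence, no direct agonism earlier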;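 also: compound followed by low BAM8-22 agonist challenge near EC20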
MrgX1 ant reconf: confirmation of human MrgX1 receptor antagonists | shares compounds with MrgX1 antagonist | actives 19% (n = 2,300) | AID 602420 | remaining BAM8-22 calcium response % of control (hits give low values), % at 10 µM | MrgX1-HEK293, BAM8-22 calcium flux, Fluo-4; hits give low values;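 active = remaining agonist calcium response no higher than 100% minus 3 SD of agonist-only control wells, with starting fluorescence near control levels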;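 also: agonist BAM8-22 given at a near maximal EC90 to ECmax level; peak minus minimum fluorescence divided by baseline after agonist addition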
HEK293 Ca flux: MrgX1 antagonist counter-screen hit in parental HEK293 cells | shares compounds with MrgX1 antagonist | Fluo-4 calcium fluorescence, FDSS | fluorescence ratio F(max-min)/F0 at 10 µM | actives 2% (n = 4,000);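 active = duplicate-averaged calcium fluorescence ratio at least three times the standard deviation of buffer wells, a nonspecific response in parental cells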
HEK293 Ca counter: MrgX1 allosteric activator counter-screen hit in parental HEK293 cells; shares compounds with MrgX1 antagonist; parental HEK293 calcium flux, Fluo-4 fluorescence ratio; hits give high values; fluorescence ratio F(max-min)/F0 at 10 µM; actives 0.4% (n = 4,000); AID 624114;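 active = calcium fluorescence ratio, averaged over duplicates, at least 3 SD of the buffer-well ratio, meaning a nonspecific response in receptor-free cells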;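 also: untransfected parental HEK293 lacking MrgX1 used as counterscreen for MrgX1 allosteric activators; fluorescence change taken during the second addition on a kinetic imager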
HEK293 Ca cntr2: activity in parental HEK293 cells lacking MrgX1 receptor | shares compounds with MrgX1 antagonist | Fluo-4 calcium fluorescence (FDSS); hits give high values | fluorescence ratio F(max-min)/F0 at 10 µM | actives 8.7% (n = 4,000) | AID 624115;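 active = calcium fluorescence ratio at least three times the spread of buffer wells, meaning a non-specific response in parental cells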
Starred values were filed as active, the others as inactive.

Results for Cc1nc(SCC(=O)Nc2cc(C(N)=O)cc(C(N)=O)c2)c2c(C)c(C)sc2n1 ?
RGS4 act: inactive; MrgX1 antagonist: inactive; MrgX1 agonist: inactive; RGS4 block: inactive; MrgX1 allo act: 12.7*; MrgX1 PAM conf: inactive; HEK293 Ca flux: inactive; HEK293 Ca counter: inactive; HEK293 Ca cntr2: inactive

Results for O=C(c1ccc(Br)o1)N1CCN(CCc2ccncc2)CC1 ?
RGS4 act: inactive; MrgX1 antagonist: inactive; MrgX1 agonist: inactive; RGS4 block: inactive; MrgX1 allo act: inactive

Results for CCOc1ccc2nc(N3CCCC(C(=O)NCC4CCCO4)C3)sc2c1 (stereo not drawn) ?
RGS4 act: inactive; MrgX1 antagonist: inactive; MrgX1 agonist: inactive; RGS4 block: inactive; MrgX1 allo act: 6.62*; MrgX1 PAM conf: inactive; HEK293 Ca flux: inactive; HEK293 Ca counter: inactive; HEK293 Ca cntr2: inactive

What do the screens show for `COC(=O)[C@]1(Cc2ccccc2)N[C@H](c2ccc(-c3ccc(F)cc3)cc2)[C@@H]2C(=O)N(C)C(=O)[C@@H]21`?
RGS4 act: inactive; MrgX1 antagonist: inactive; MrgX1 agonist: inactive; RGS4 block: inactive; MrgX1 allo act: inactive

What do the screens show for `O=C(Nc1ccc(N2CCOCC2)c(Cl)c1)c1ccc(-n2cnnc2)cc1Cl`?
RGS4 act: inactive; MrgX1 antagonist: inactive; MrgX1 agonist: inactive; RGS4 block: inactive; MrgX1 allo act: inactive

Results for Cc1ccsc1/C=C(\C#N)C(=O)NCCCN1CCOCC1 ?
RGS4 act: inactive; MrgX1 antagonist: inactive; MrgX1 agonist: inactive; RGS4 block: inactive; MrgX1 allo act: 23.9*; MrgX1 PAM conf: inactive; HEK293 Ca flux: inactive; HEK293 Ca counter: inactive; HEK293 Ca cntr2: inactive

Results for Cc1ccc(C)c(OC(=O)CN2C(=O)c3ccccc3C2=O)c1 ?
RGS4 act: inactive; MrgX1 antagonist: inactive; MrgX1 agonist: inactive; RGS4 block: inactive; MrgX1 allo act: inactive

How did Cc1cc(/C=C2\SC(=S)NC2=O)c(C)n1-c1ccccc1 do in these assays?
RGS4 act: inactive; MrgX1 antagonist: inactive; MrgX1 agonist: inactive; RGS4 block: inactive; MrgX1 allo act: inactive

Results for O=C(/C=C/Nc1ccc(F)c(F)c1)c1cccs1 ?
RGS4 act: inactive; MrgX1 antagonist: inactive; MrgX1 agonist: inactive; RGS4 block: inactive; MrgX1 allo act: inactive

How did O=C(NCCCn1cccn1)C1CCC(=O)N(Cc2cccc(C(F)(F)F)c2)C1 (stereo not drawn) do in these assays?
RGS4 act: inactive; MrgX1 antagonist: inactive; MrgX1 agonist: inactive; RGS4 block: inactive; MrgX1 allo act: 7.78*; MrgX1 PAM conf: inactive; HEK293 Ca flux: inactive; HEK293 Ca counter: inactive; HEK293 Ca cntr2: inactive

How did CCN(CC(=O)Nc1c(F)cccc1F)C(=O)Cc1csc(-c2ccccc2)n1 do in these assays?
RGS4 act: inactive; MrgX1 antagonist: inactive; MrgX1 agonist: inactive; RGS4 block: inactive; MrgX1 allo act: 7.52*; MrgX1 PAM conf: inactive; HEK293 Ca flux: inactive; HEK293 Ca counter: inactive; HEK293 Ca cntr2: inactive

What do the screens show for `COc1ccccc1CNC(=O)[C@H](C)NC(=O)C1CCN(C(=O)[C@@H](N)C(C)C)CC1`?
RGS4 act: inactive; MrgX1 antagonist: inactive; MrgX1 agonist: inactive; RGS4 block: inactive; MrgX1 allo act: inactive

Results for Cc1sc2ncnc(N3CCCCC3)c2c1C ?
RGS4 act: inactive; MrgX1 antagonist: inactive; MrgX1 agonist: inactive; RGS4 block: inactive; MrgX1 allo act: 6.81*; MrgX1 PAM conf: inactive; HEK293 Ca flux: inactive; HEK293 Ca counter: inactive; HEK293 Ca cntr2: inactive

What do the screens show for `CC12CCC(C(=O)Nc3nc4ccccc4s3)(OC1=O)C2(C)C` (stereo not drawn)?
RGS4 act: inactive; MrgX1 antagonist: inactive; MrgX1 agonist: inactive; RGS4 block: inactive; MrgX1 allo act: 28.8*; MrgX1 PAM conf: 2.1%*; HEK293 Ca flux: inactive; HEK293 Ca counter: inactive; HEK293 Ca cntr2: inactive

Results for COc1cccc(CNc2cccc(C(F)(F)F)c2)c1O ?
RGS4 act: inactive; MrgX1 antagonist: inactive; MrgX1 agonist: inactive; RGS4 block: inactive; MrgX1 allo act: 35.5*; MrgX1 PAM conf: 10.3%*; HEK293 Ca flux: inactive; HEK293 Ca counter: inactive; HEK293 Ca cntr2: inactive

Results for Cc1ccc(C)c(S(=O)(=O)C(C#N)c2nc3ccccc3nc2N2CCCC2)c1 (stereo not drawn) ?
RGS4 act: inactive; MrgX1 antagonist: inactive; MrgX1 agonist: inactive; RGS4 block: inactive; MrgX1 allo act: inactive

Results for COCc1cc(CN2CCN(CCc3ccccc3)C(CCO)C2)ccc1OC (stereo not drawn) ?
RGS4 act: inactive; MrgX1 antagonist: inactive; MrgX1 agonist: inactive; RGS4 block: inactive; MrgX1 allo act: inactive

How did CC(C)(C)c1cc(N)n2nc(C(C)(C)C)cc2n1 do in these assays?
RGS4 act: inactive; MrgX1 antagonist: inactive; MrgX1 agonist: inactive; RGS4 block: inactive; MrgX1 allo act: 7.69*; MrgX1 PAM conf: inactive; HEK293 Ca flux: inactive; HEK293 Ca counter: inactive; HEK293 Ca cntr2: inactive

Results for O=C(Nc1sc2c(c1C(=O)O)CCC2)c1cccs1 ?
RGS4 act: inactive; MrgX1 antagonist: inactive; MrgX1 agonist: inactive; RGS4 block: inactive; MrgX1 allo act: inactive

How did CCn1c(C)cc(O)c(C(=O)Nc2cccc(Cl)c2)c1=O do in these assays?
RGS4 act: inactive; MrgX1 antagonist: inactive; MrgX1 agonist: inactive; RGS4 block: inactive; MrgX1 allo act: inactive

Results for O=S(=O)(CC(O)COc1ccc(Br)cc1)c1ccccc1 (stereo not drawn) ?
RGS4 act: inactive; MrgX1 antagonist: inactive; MrgX1 agonist: inactive; RGS4 block: inactive; MrgX1 allo act: 9.02*; MrgX1 PAM conf: inactive; HEK293 Ca flux: inactive; HEK293 Ca counter: inactive; HEK293 Ca cntr2: inactive
